# Only some compounds are listed: those with a hit (about 2.1% of all), similar ones and a draw of the others.
# CXCR6 inh = inhibitors of human CXCR6 receptor; O00574; AID 602244; CHO-K1 PathHunter CXCR6 beta-arrestin, luminescence; hit rate 0.36% among 360,000; inhibition, % at 20 µM; in the data active = inhibition above about 34%, passing the limit was not always enough;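 also: antagonist mode with CXCL16 agonist at 10 nM final; 0% = 10 nM CXCL16 with DMSO and 100% = unstimulated wells without agonist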
# EBI2 antag = antagonists of human EBI2 receptor. P32249. EBI2 beta-arrestin recruitment, luminescence, 7a,25-OHC stimulated. inhibition, % at 5 µM. hit rate 0.81% among 360,000. AID 651636; in the data active = inhibition above about 38%;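 also: enzyme fragment complementation signal reports receptor beta-arrestin coupling in cells; 0% = agonist plus DMSO wells and 100% = wells without agonist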
# APJ ag = activates the human apelin receptor APJ; AID 2520; hit rate 0.11% among 330,000; activation, % at 20 µM; CHO-K1 APJ PathHunter beta-arrestin, luminescence; 0% DMSO wells, 100% apelin;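 active = activation more than six SD over the plate average, tested at 20 µM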;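 also: 0% = DMSO alone and 100% = apelin-13 at 10 nM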
# Target sequence (P35414 whole entry, looked up): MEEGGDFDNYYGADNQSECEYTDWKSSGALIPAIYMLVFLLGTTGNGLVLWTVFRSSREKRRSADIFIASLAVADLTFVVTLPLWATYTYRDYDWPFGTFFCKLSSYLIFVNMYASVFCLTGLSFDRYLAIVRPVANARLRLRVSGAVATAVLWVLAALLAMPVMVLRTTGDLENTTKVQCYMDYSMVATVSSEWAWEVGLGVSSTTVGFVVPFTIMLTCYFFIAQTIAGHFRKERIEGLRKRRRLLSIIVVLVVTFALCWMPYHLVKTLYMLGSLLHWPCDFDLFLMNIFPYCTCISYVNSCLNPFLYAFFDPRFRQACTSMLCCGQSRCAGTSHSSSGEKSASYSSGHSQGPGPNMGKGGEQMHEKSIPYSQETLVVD
#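 Incubation: overnight seeding, 90 min compound at 25 °C, 1 h detection; test system: PathHunter CHO-K1 APJ (AGTRL-1) beta-arrestin reporter cells; amount: 1000 cells/well; doses: one dose, 20 µM compound, 1% DMSO; measured by: beta-gal luminescence; measure: agonist-driven arrestin binding to APJ; benchmarks: negative DMSO alone, positive Apelin-13 at 10 nM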
# HTR2A ag = activates the mouse 5-HT2A serotonin receptor. activation, % at 7.6 µM. AID 624169. CHO-K1 mHTR2A beta-arrestin complementation, luminescence; percent of 30 µM serotonin response. hit rate 0.66% among 360,000;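 active = activation above a run cutoff, the mean activation of all tested compounds plus 3 SD, cut at about 14% in these data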;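 also: 0% = plate median of compound wells and 100% = 30 µM serotonin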
# APJ antagonist = antagonists of human APJ apelin receptor | P35414 | CHO-K1 APJ beta-arrestin complementation, luminescence | inhibition, % at 20 µM | hit rate 0.32% among 330,000;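 active = inhibition above about 40% at 20 µM, limit read from the data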;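 also: cells challenged with 10 nM apelin-13 agonist together with compound; plate controls were apelin-13 plus DMSO wells for no effect and DMSO wells lacking apelin-13 for full effect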
# CCR6 antag = antagonists of human CCR6 receptor | hit rate 0.49% among 340,000 | inhibition, % at 20 µM | AID 493098 | CHO-K1 CCR6 PathHunter beta-arrestin, luminescence, CCL20-stimulated;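 active = compounds whose inhibition of the agonist-driven luminescence signal at 20 µM reaches about 50%, limit read from the data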;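 also: cells stimulated with CCL20 at 14 nM final; plate controls were DMSO with CCL20 for no effect and DMSO without agonist for full effect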
# Target sequence (P51684 whole entry, looked up): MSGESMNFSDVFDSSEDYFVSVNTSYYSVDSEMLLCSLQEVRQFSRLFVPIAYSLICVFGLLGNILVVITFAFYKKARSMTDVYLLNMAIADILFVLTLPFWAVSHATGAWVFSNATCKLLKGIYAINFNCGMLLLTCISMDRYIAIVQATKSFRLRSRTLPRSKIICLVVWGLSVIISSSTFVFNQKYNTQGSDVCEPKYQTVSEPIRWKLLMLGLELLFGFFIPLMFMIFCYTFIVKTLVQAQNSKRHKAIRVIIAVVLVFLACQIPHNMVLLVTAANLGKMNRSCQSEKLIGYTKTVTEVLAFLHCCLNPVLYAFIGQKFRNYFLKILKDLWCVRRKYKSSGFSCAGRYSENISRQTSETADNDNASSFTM
# EBI2 antag conf = EBI2 (human) antagonism, single concentration confirmation; shares compounds with EBI2 antag; EBI2 beta-arrestin luminescence, 7a,25-OHC antagonism; inhibition, % at 5 µM; hit rate 29% among 2,400;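 active = inhibition of at least 50%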
# EBI2 ag = activates EBI2, counter-screen for EBI2 antagonists; AID 652000; 2,400 tested, under 10 active; shares compounds with EBI2 antag; activation, % at 5 µM; EBI2-expressing cells, agonist mode, luminescence, 60 min; 0% vehicle, 100% 7α,25-dihydroxycholesterol control;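 active = activation of at least 50%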
# bGal counter = beta-galactosidase inhibition counter-screen; shares compounds with EBI2 antag; hit rate 1% among 2,400; purified beta-galactosidase, luminescent Galacton Star, 15 min; inhibition, % at 5 µM;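 active = replicate-average signal at least 3 plate SD below neutral wells, shown as high inhibition, flagging enzyme-inhibiting false positives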;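 also: 0% = DMSO wells with enzyme and 100% = wells lacking enzyme; higher means stronger loss of beta-gal luminescence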
# Active calls of the source: *; nt = no result shown.
SMILES,CXCR6 inh,EBI2 antag,APJ ag,HTR2A ag,APJ antagonist,CCR6 antag,EBI2 antag conf,EBI2 ag,bGal counter
CCc1nc2ccc(C(=O)NCCOc3ccc(OC)cc3)cn2c1N(CC)CCOC,-3.4,45.2*,nt,3.5,nt,nt,37.0,1.6,0.4
CC(=O)c1cccc(Nc2nc(-c3sc(C)nc3C)cs2)c1,1.6,51.7*,-1.3,2.0,1.8,-2.2,37.8,-1.0,-11.0
O=C(Nc1cccc(F)c1)N1CCC(c2ccccc2)CC1,-0.8,67.0*,-3.3,-2.3,0.7,12.9,40.9,-0.3,-9.3
Cc1ccc(-c2noc(CSc3nnc(Cc4ccccc4)n3-c3ccc(Cl)cc3)n2)cc1,18.8,15.4,-6.8,-6.6,6.5,21.1,nt,nt,nt
COc1ccc(CCNC(=O)/C=C/c2cc(OC)c(OC)c(OC)c2)cc1OC,-1.8,37.5*,-2.8,5.4,8.1,8.2,18.0,1.0,10.9
Cc1ccc(C(=O)NCc2ccc3c(c2)OCO3)c(Cl)c1,1.8,-6.9,nt,2.0,nt,nt,nt,nt,nt
Cc1ccc(OCCNC(=O)c2ccc(C)cc2)cc1,3.7,40.1*,-3.2,-12.5,-19.9,0.6,31.4,-0.7,-9.9
O=C(COC(=O)c1cc([N+](=O)[O-])ccc1N1CCOCC1)Nc1ccccc1OC(F)F,-1.2,2.0,9.4,1.5,-58.9,14.7,nt,nt,nt
COc1cccc(CNC(=O)CN(C)S(=O)(=O)c2ccc(Br)s2)c1,4.7,7.8,0.5,-0.3,12.0,9.1,nt,nt,nt
Cc1cc(C)cc(C(=O)NCC(=O)NNC(=O)CSc2ccccc2F)c1,5.9,-5.0,-0.2,1.1,14.7,-0.2,nt,nt,nt
O=C(/C=C/c1ccc(Cl)cc1)N(Cc1ccccc1)c1ccccn1,7.4,40.9*,-3.4,-2.8,-4.3,29.6,18.2,-1.7,-11.2
Cc1cc(C)c(S(=O)(=O)N2CCN(C(=O)c3cc4ccccc4oc3=O)CC2)c(C)c1,-4.5,26.8,-1.7,4.1,-15.9,4.6,nt,nt,nt
CCOC(=O)C1=C(O)/C(=C/c2cc(OC)c(O)c(OC)c2)SC1=Nc1ccc(OC)cc1,13.1,49.3*,nt,-0.2,nt,21.4,48.7,2.2,13.6
C[C@@H]1CN([C@@H](C)CO)C(=O)CCCn2nncc2CO[C@@H]1CN(C)S(=O)(=O)c1cccc(F)c1,4.1,64.5*,nt,3.1,nt,nt,31.8,-0.7,-14.0
O=C(CSc1nc2ccc(Nc3nc(N4CCCC4)nc(N4CCCC4)n3)cc2s1)NCc1ccco1,-1.5,48.9*,3.3,0.7,0.8,3.9,17.6,-0.8,-10.5
COc1ccc(OC)c(NS(=O)(=O)c2c(C(=O)N3CCCCCC3)c(C)n(C)c2C)c1,-3.9,3.9,1.7,-0.6,31.9,5.8,nt,nt,nt
O=C(O)CC12CC3CC(C1)CC(n1ncc(NCc4ccc5c(c4)OCO5)c(Cl)c1=O)(C3)C2,nt,nt,-1.7,nt,8.7,nt,nt,nt,nt
COC(=O)c1cccc(NC(=O)c2ccc3c(c2)C(=O)N(CC2CCCO2)C3=O)c1 (stereo unspecified),7.3,44.0*,5.0,4.7,12.0,8.5,30.7,0.3,-18.9
COC(=O)C1CCN(c2nc3ccccc3nc2C(C#N)C(=O)NCCc2ccccc2)CC1 (stereo unspecified),9.7,67.0*,-4.6,0.4,17.6,26.2,13.7,-1.7,-10.8
Cc1nn(CCCC(=O)Nc2c(F)cc(F)cc2Br)c(C)c1[N+](=O)[O-],2.3,-3.3,-1.3,0.0,-9.9,11.4,nt,nt,nt
COc1ccc(S(=O)(=O)N2CCCCCC2)cc1NS(=O)(=O)c1cc(C(=O)O)cc(C)c1C,3.2,3.6,-2.9,3.6,0.6,8.6,nt,nt,nt
CCOC(=O)C(=Cc1ccc(Br)cc1)C(=O)OCC,1.1,12.4,nt,-0.8,nt,27.8,nt,nt,nt
COc1cc2nc(CN3CCC(C(O)(c4ccccc4)c4ccccc4)CC3)[nH]c(=O)c2cc1OC,9.8,34.6,0.8,1.9,-6.4,21.4,nt,nt,nt
O=C(COC(=O)c1ccc(OC(F)F)cc1)Nc1cccc(S(=O)(=O)NC2=NCCC2)c1,-4.3,0.4,-4.1,-7.4,5.1,6.7,nt,nt,nt
O=C(CN1CCN(S(=O)(=O)c2ccc(Br)cc2)CC1)N/N=C/c1ccncc1,-16.7,54.3*,-2.6,5.0,19.5,3.5,32.5,0.4,7.2
SMILES,CXCR6 inh,EBI2 antag,APJ ag,HTR2A ag,APJ antagonist,CCR6 antag,EBI2 antag conf,EBI2 ag,bGal counter
COc1ccc(C(=O)NNC(=S)NC(=O)c2ccco2)cc1,14.6,5.0,-5.4,1.0,21.1,42.0,nt,nt,nt
COC(=O)Cn1c(=NC(=O)CCS(=O)(=O)c2ccccc2)sc2c(OC)ccc(OC)c21,-1.4,11.2,3.6,8.3,17.1,10.6,nt,nt,nt
COc1cc(/C=C/C(=O)N2CCN(Cc3ccccc3)CC2)cc(OC)c1OC,4.2,60.9*,-0.8,-1.2,17.6,12.4,27.0,0.6,7.5
CCn1c(SCc2ccccc2Cl)nc2nc3c(cc2c1=O)CCCC3,19.6,57.3*,nt,-5.3,nt,23.2,40.7,0.3,3.4
CC(C)N(Cc1ccccc1)C(=O)c1ccc2nsnc2c1,4.5,-15.1,-0.1,10.4,8.7,7.2,nt,nt,nt
CC(=O)c1ccc(OCC(=O)N2CCN(S(=O)(=O)c3ccc(C)cc3C)CC2)cc1,-3.5,65.2*,-1.0,-10.1,-7.4,-15.9,28.6,-0.2,9.3
CCOC(=O)CCS(=O)(=O)c1nc(-c2ccccc2)cc(C(F)(F)F)n1,29.3,26.6,1.1,-2.3,35.5,33.5,nt,nt,nt
Cc1cc(C(=O)CCC(=O)N2CCN(S(=O)(=O)c3ccccc3)CC2)c(C)s1,-2.7,18.2,4.9,-5.6,-22.0,-2.3,nt,nt,nt
Oc1ccc(N=Nc2ccc3c(c2)OCCO3)c(O)c1,24.7,5.7,-4.3,-6.2,11.7,39.1,nt,nt,nt
COC(=O)Cc1ccc(NC(=O)c2ccc3c(c2)C(=O)N(CC2CCCO2)C3=O)cc1 (stereo unspecified),-2.6,12.7,19.1,5.6,-12.1,10.5,nt,nt,nt
O=S(=O)(NC1=NCCC1)c1cccc(NC(=S)Nc2ccc(OC(F)F)cc2)c1,0.6,48.3*,-7.6,0.8,13.6,12.2,31.4,-0.9,-3.8
